In brackets after ≈: the same amount, converted by molar mass.
Legend:
Staphylococcus aureus [1] = assay: Antibacterial activity against 10^5 CFU/mL Staphylococcus aureus MTCC 96 after 24 hrs by disc diffusion technique; format: functional
Procedure, shortened: (§1)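 Disc diffusion on Mueller–Hinton agar poured 5 mm deep. The surface was swabbed with a 10⁵ CFU/mL […] suspension. Filter-paper discs 6.25 mm in diameter were soaked in compound in DMSO and placed on the agar. Plates were incubated 24 h at 37 ± 1 °C, and the inhibition zone was measured in mm. A DMSO disc served as blank.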

Staphylococcus aureus [2] = assay: Antibacterial activity against 10^5 CFU/mL Staphylococcus aureus MTCC 96 after 24 hrs by agar streak dilution method; format: functional; details: MTCC 96, 24 h
Procedure, shortened: (§2)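 Agar streak dilution. Stock 100 µg/mL in DMSO; graded amounts were mixed into molten nutrient agar and poured at 4–5 mm depth. Plates carried serial dilutions over […]. About 10⁵ CFU/mL of each bacterium was applied, and plates were incubated at 37 ± 1 °C for 24 h. MIC was read from the dilution series.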

Bacillus cereus [3] = assay: Antibacterial activity against 10^5 CFU/mL Bacillus cereus MTCC 619 after 24 hrs by disc diffusion technique; format: functional; procedure, shortened: as §1
Bacillus cereus [4] = assay: Antibacterial activity against 10^5 CFU/mL Bacillus cereus MTCC 619 after 24 hrs by agar streak dilution method; format: functional; details: MTCC 619, 24 h; procedure, shortened: as §2
DU-145 = assay: Cytotoxicity against […] human DU145 cells after 48 hrs by SRB assay; format: functional; details: DU-145, 48 h
Procedure, shortened: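 SRB assay in DU-145 cells grown in RPMI 1640 with 10% FBS and 2 mM L-glutamine. Cells were plated and held 24 h before addition of four 10-fold concentrations. After 48 h, cells were TCA-fixed, stained with 0.4% SRB and read at 540 nm. GI50, TGI and LC50 were derived against time-zero and control wells; each value is the mean of three experiments.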

Escherichia coli [5] = assay: Antibacterial activity against 10^5 CFU/mL Escherichia coli MTCC 739 after 24 hrs by disc diffusion technique; format: functional; procedure, shortened: as §1
Escherichia coli [6] = assay: Antibacterial activity against 10^5 CFU/mL Escherichia coli MTCC 739 after 24 hrs by agar streak dilution method; format: functional; details: MTCC 739, 24 h; procedure, shortened: as §2
Pseudomonas aeruginosa [7] = assay: Antibacterial activity against 10^5 CFU/mL Pseudomonas aeruginosa MTCC 741 after 24 hrs by disc diffusion technique; format: functional; procedure, shortened: as §1
Pseudomonas aeruginosa [8] = assay: Antibacterial activity against 10^5 CFU/mL Pseudomonas aeruginosa MTCC 741 after 24 hrs by agar streak dilution method; format: functional; details: MTCC 741, 24 h; procedure, shortened: as §2
Klebsiella pneumoniae [9] = assay: Antibacterial activity against 10^5 CFU/mL Klebsiella pneumoniae MTCC 109 after 24 hrs by disc diffusion technique; format: functional; procedure, shortened: as §1
Klebsiella pneumoniae [10] = assay: Antibacterial activity against 10^5 CFU/mL Klebsiella pneumoniae MTCC 109 after 24 hrs by agar streak dilution method; format: functional; details: MTCC 109, 24 h; procedure, shortened: as §2
Salmonella typhi [11] = assay: Antibacterial activity against 10^5 CFU/mL Salmonella typhi MTCC 733 after 24 hrs by disc diffusion technique; format: functional, Salmonella enterica subsp. enterica serovar Typhi
Procedure, shortened: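 Disc diffusion. Mueller-Hinton agar autoclaved 120 °C 30 min, poured 5 mm deep. Surface swabbed with 10⁵ CFU/mL suspension […]. 6.25 mm filter-paper discs soaked in compound in DMSO; DMSO-only disc as blank. Incubated 37 ± 1 °C, 24 h for bacteria or 48 h for fungi. Ciprofloxacin and ketoconazole discs as reference drugs. Inhibition zone measured in mm.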

Salmonella typhi [12] = assay: Antibacterial activity against 10^5 CFU/mL Salmonella typhi MTCC 733 after 24 hrs by agar streak dilution method; format: functional, Salmonella enterica subsp. enterica serovar Typhi; details: Salmonella enterica, MTCC 733, 24 h
Proteus vulgaris [13] = assay: Antibacterial activity against 10^5 CFU/mL Proteus vulgaris MTCC 1771 after 24 hrs by disc diffusion technique; format: functional; procedure, shortened: as §1
Proteus vulgaris [14] = assay: Antibacterial activity against 10^5 CFU/mL Proteus vulgaris MTCC 1771 after 24 hrs by agar streak dilution method; format: functional; details: MTCC 1771, 24 h; procedure, shortened: as §2
Shigella flexneri [15] = assay: Antibacterial activity against 10^5 CFU/mL Shigella flexneri MTCC 1457 after 24 hrs by disc diffusion technique; format: functional; procedure, shortened: as §1
Shigella flexneri [16] = assay: Antibacterial activity against 10^5 CFU/mL Shigella flexneri MTCC 1457 after 24 hrs by agar streak dilution method; format: functional; details: MTCC 1457, 24 h; procedure, shortened: as §2
Aspergillus niger [17] = assay: Antifungal activity against 10^5 CFU/mL Aspergillus niger MTCC 282 after 48 hrs by disc diffusion technique; format: functional
Aspergillus niger [18] = assay: Antifungal activity against 10^5 CFU/mL Aspergillus niger MTCC 282 after 48 hrs by agar streak dilution method; format: functional; details: MTCC 282, 48 h
Procedure, shortened: (§3)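 Agar streak dilution for fungi. Stock 100 µg/mL in DMSO; graded amounts were mixed into molten Sabouraud dextrose agar and poured at 4–5 mm depth. Serial dilutions ran over […]. About 10⁵ CFU/mL inoculum was applied, with incubation at 37 ± 1 °C for 48 h. MIC was read from the dilution series.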

Aspergillus fumigatus [19] = assay: Antifungal activity against 10^5 CFU/mL Aspergillus fumigatus MTCC 343 after 48 hrs by disc diffusion technique; format: functional
Aspergillus fumigatus [20] = assay: Antifungal activity against 10^5 CFU/mL Aspergillus fumigatus MTCC 343 after 48 hrs by agar streak dilution method; format: functional; details: MTCC 343, 48 h; procedure, shortened: as §3
Aspergillus clavatus [21] = assay: Antifungal activity against 10^5 CFU/mL Aspergillus clavatus MTCC 1323 after 48 hrs by disc diffusion technique; format: functional
Aspergillus clavatus [22] = assay: Antifungal activity against 10^5 CFU/mL Aspergillus clavatus MTCC 1323 after 48 hrs by agar streak dilution method; format: functional; details: MTCC 1323, 48 h; procedure, shortened: as §3
Candida albicans [23] = assay: Antifungal activity against 10^5 CFU/mL Candida albicans MTCC 183 after 48 hrs by disc diffusion technique; format: functional
Candida albicans [24] = assay: Antifungal activity against 10^5 CFU/mL Candida albicans MTCC 183 after 48 hrs by agar streak dilution method; format: functional; details: MTCC 183, 48 h; procedure, shortened: as §3
[25] = tested on: Mycobacterium tuberculosis; assay: Antimycobacterial activity against 10^4 to 10^7 CFU/mL Mycobacterium tuberculosis H37Rv at 6.25 ug/ml by BACTEC MGIT method; format: functional
Procedure, shortened: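 Primary screen at 6.25 in the BACTEC MGIT system: modified Middlebrook 7H9 broth tubes with compound, seeded with 10⁴-10⁷ CFU/mL H37Rv plus 0.1 mL egg-based L.J. medium. Incubated at 37 ± 1 °C and read daily from day 2 under UV light against positive and uninoculated controls.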

SMILES	inhibition zone (IZ) (Staphylococcus aureus [1]) [mm]	MIC (Staphylococcus aureus [2]) [µg/mL]	inhibition zone (IZ) (Bacillus cereus [3]) [mm]	MIC (Bacillus cereus [4]) [µg/mL]	GI50 (DU-145) [µM]	LC50 (concentration giving 50% net cell kill relative to time zero) (DU-145) [µM]	TGI (DU-145) [µM]	inhibition zone (IZ) (Escherichia coli [5]) [mm]	MIC (Escherichia coli [6]) [µg/mL]	inhibition zone (IZ) (Pseudomonas aeruginosa [7]) [mm]	MIC (Pseudomonas aeruginosa [8]) [µg/mL]	inhibition zone (IZ) (Klebsiella pneumoniae [9]) [mm]	MIC (Klebsiella pneumoniae [10]) [µg/mL]	inhibition zone (IZ) (Salmonella typhi [11]) [mm]	MIC (Salmonella typhi [12]) [µg/mL]	inhibition zone (IZ) (Proteus vulgaris [13]) [mm]	MIC (Proteus vulgaris [14]) [µg/mL]	inhibition zone (IZ) (Shigella flexneri [15]) [mm]	MIC (Shigella flexneri [16]) [µg/mL]	inhibition zone (IZ) (Aspergillus niger [17]) [mm]	further results
N#Cc1ccc(Nc2nc(Oc3ccnc4ccccc34)nc(N3CCN(C(c4ccccc4)c4ccc(Cl)cc4)CC3)n2)cc1C(F)(F)F (centres undefined)	25	12.5 (≈ 18 µM)	25	12.5 (≈ 18 µM)	> 100	> 100	> 100	23	50 (≈ 72.1 µM)	24	12.5 (≈ 18 µM)	25	12.5 (≈ 18 µM)	25	25 (≈ 36.1 µM)	27	6.25 (≈ 9.02 µM)	22	25 (≈ 36.1 µM)	25	MIC (Aspergillus niger [18]): 25 µg/mL (≈ 36.1 µM); inhibition zone (IZ) (Aspergillus fumigatus [19]): 26 mm; MIC (Aspergillus fumigatus [20]): 25 µg/mL (≈ 36.1 µM); inhibition zone (IZ) (Aspergillus clavatus [21]): 25 mm; MIC (Aspergillus clavatus [22]): 50 µg/mL (≈ 72.1 µM); inhibition zone (IZ) (Candida albicans [23]): 25 mm; MIC (Candida albicans [24]): 25 µg/mL (≈ 36.1 µM)
N#Cc1ccc(Nc2nc(Oc3ccnc4ccccc34)nc(N3CCN(c4ccccc4F)CC3)n2)cc1C(F)(F)F	24	25 (≈ 42.6 µM)	27	6.25 (≈ 10.7 µM)	> 100	> 100	> 100	26	12.5 (≈ 21.3 µM)	22	50 (≈ 85.2 µM)	26	12.5 (≈ 21.3 µM)	24	25 (≈ 42.6 µM)	25	6.25 (≈ 10.7 µM)	23	25 (≈ 42.6 µM)	25	MIC (Aspergillus niger [18]): 25 µg/mL (≈ 42.6 µM); inhibition zone (IZ) (Aspergillus fumigatus [19]): 25 mm; MIC (Aspergillus fumigatus [20]): 25 µg/mL (≈ 42.6 µM); inhibition zone (IZ) (Aspergillus clavatus [21]): 24 mm; MIC (Aspergillus clavatus [22]): 50 µg/mL (≈ 85.2 µM); inhibition zone (IZ) (Candida albicans [23]): 26 mm; MIC (Candida albicans [24]): 25 µg/mL (≈ 42.6 µM)
N#Cc1ccc(Nc2nc(Oc3ccnc4ccccc34)nc(N3CCN(c4ccc(F)cc4)CC3)n2)cc1C(F)(F)F	25	25 (≈ 42.6 µM)	26	6.25 (≈ 10.7 µM)	> 100	> 100	> 100	22	50 (≈ 85.2 µM)	23	25 (≈ 42.6 µM)	23	25 (≈ 42.6 µM)	24	25 (≈ 42.6 µM)	24	25 (≈ 42.6 µM)	21	50 (≈ 85.2 µM)	26	MIC (Aspergillus niger [18]): 12.5 µg/mL (≈ 21.3 µM); inhibition zone (IZ) (Aspergillus fumigatus [19]): 24 mm; MIC (Aspergillus fumigatus [20]): 50 µg/mL (≈ 85.2 µM); inhibition zone (IZ) (Aspergillus clavatus [21]): 25 mm; MIC (Aspergillus clavatus [22]): 50 µg/mL (≈ 85.2 µM); inhibition zone (IZ) (Candida albicans [23]): 24 mm; MIC (Candida albicans [24]): 50 µg/mL (≈ 85.2 µM)
N#Cc1ccc(Nc2nc(Oc3ccnc4ccccc34)nc(N3CCN(c4cccc(C(F)(F)F)c4)CC3)n2)cc1C(F)(F)F	28	6.25 (≈ 9.82 µM)	28	6.25 (≈ 9.82 µM)	38.7	> 100	74.1	26	12.5 (≈ 19.6 µM)	25	6.25 (≈ 9.82 µM)	23	25 (≈ 39.3 µM)	27	12.5 (≈ 19.6 µM)	25	12.5 (≈ 19.6 µM)	25	12.5 (≈ 19.6 µM)	27	MIC (Aspergillus niger [18]): 12.5 µg/mL (≈ 19.6 µM); inhibition zone (IZ) (Aspergillus fumigatus [19]): 27 mm; MIC (Aspergillus fumigatus [20]): 25 µg/mL (≈ 39.3 µM); inhibition zone (IZ) (Aspergillus clavatus [21]): 28 mm; MIC (Aspergillus clavatus [22]): 12.5 µg/mL (≈ 19.6 µM); inhibition zone (IZ) (Candida albicans [23]): 26 mm; MIC (Candida albicans [24]): 25 µg/mL (≈ 39.3 µM); inhibition at 6.25 µg/mL [25]: 99%
COc1ccc(CN2CCN(c3nc(Nc4ccc(C#N)c(C(F)(F)F)c4)nc(Oc4ccnc5ccccc45)n3)CC2)c(OC)c1OC	28	6.25 (≈ 9.29 µM)	26	6.25 (≈ 9.29 µM)	> 100	> 100	> 100	26	12.5 (≈ 18.6 µM)	26	6.25 (≈ 9.29 µM)	23	12.5 (≈ 18.6 µM)	26	12.5 (≈ 18.6 µM)	26	6.25 (≈ 9.29 µM)	25	12.5 (≈ 18.6 µM)	27	MIC (Aspergillus niger [18]): 12.5 µg/mL (≈ 18.6 µM); inhibition zone (IZ) (Aspergillus fumigatus [19]): 27 mm; MIC (Aspergillus fumigatus [20]): 25 µg/mL (≈ 37.2 µM); inhibition zone (IZ) (Aspergillus clavatus [21]): 28 mm; MIC (Aspergillus clavatus [22]): 12.5 µg/mL (≈ 18.6 µM); inhibition zone (IZ) (Candida albicans [23]): 25 mm; MIC (Candida albicans [24]): 25 µg/mL (≈ 37.2 µM); inhibition at 6.25 µg/mL [25]: 99%
COc1ccc(N2CCN(c3nc(Nc4ccc(C#N)c(C(F)(F)F)c4)nc(Oc4ccnc5ccccc45)n3)CC2)cc1	24	25 (≈ 41.8 µM)	28	6.25 (≈ 10.4 µM)	> 100	> 100	> 100	25	12.5 (≈ 20.9 µM)	26	6.25 (≈ 10.4 µM)	23	25 (≈ 41.8 µM)	24	25 (≈ 41.8 µM)	24	12.5 (≈ 20.9 µM)	23	12.5 (≈ 20.9 µM)	25	MIC (Aspergillus niger [18]): 25 µg/mL (≈ 41.8 µM); inhibition zone (IZ) (Aspergillus fumigatus [19]): 27 mm; MIC (Aspergillus fumigatus [20]): 25 µg/mL (≈ 41.8 µM); inhibition zone (IZ) (Aspergillus clavatus [21]): 28 mm; MIC (Aspergillus clavatus [22]): 12.5 µg/mL (≈ 20.9 µM); inhibition zone (IZ) (Candida albicans [23]): 24 mm; MIC (Candida albicans [24]): 50 µg/mL (≈ 83.5 µM)
